In article PMC4982705 (Biochemical pharmacology, 2016):

Legend:
Assay in all cases: intrinsic fluorescence titration
Assay type in all cases: binding
[1] = molecular target: SULT1B1 (hSULT1B1, wildtype) (Homo sapiens, UniProt O43704, E275K/H109Y)
Summary of the method: (§1)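 Ligand: PAP (cofactor product). Protein: N-terminal 6xHis human SULT1B1, expressed in E. coli BL21-DE3-RIL (IPTG, 20°C) and purified on Ni-NTA. 0.20 µM enzyme in 10 mM sodium phosphate pH 7.8, 10% glycerol, 150 mM NaCl. PAP titrated in; each step mixed 15 s, then intrinsic fluorescence (ex 282, em 338) read for 15 s. Kd from one-site hyperbolic fit; triplicate runs.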

[2] = molecular target: SULT1B1 (hSULT1B1, wildtype) (Homo sapiens, UniProt O43704)
Chain of SULT1B1 (hSULT1B1, wildtype) (Homo sapiens, UniProt O43704) (O43704 whole entry): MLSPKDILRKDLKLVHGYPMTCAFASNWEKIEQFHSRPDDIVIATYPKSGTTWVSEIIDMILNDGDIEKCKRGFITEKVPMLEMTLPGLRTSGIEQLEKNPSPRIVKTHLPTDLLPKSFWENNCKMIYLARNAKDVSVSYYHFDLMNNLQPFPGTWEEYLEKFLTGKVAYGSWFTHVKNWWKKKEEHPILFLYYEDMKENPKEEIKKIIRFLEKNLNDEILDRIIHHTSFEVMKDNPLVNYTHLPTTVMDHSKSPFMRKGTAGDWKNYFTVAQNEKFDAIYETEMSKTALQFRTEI
Summary of the method: as §1

[3] = molecular target: SULT1B1 (hSULT1B1, wildtype) (Homo sapiens, UniProt O43704, K266E)
Chain of SULT1B1 (hSULT1B1, wildtype) (Homo sapiens, UniProt O43704, K266E) (O43704 whole entry K266E): as the sequence (O43704 whole entry) above, with K266E counted along it

[4] = molecular target: SULT1B1 (hSULT1B1, wildtype) (Homo sapiens, UniProt O43704, E275K)
Chain of SULT1B1 (hSULT1B1, wildtype) (Homo sapiens, UniProt O43704, E275K) (O43704 whole entry E275K): as the sequence (O43704 whole entry) above, with E275K counted along it
Summary of the method: as §1

[5] = molecular target: SULT1B1-K266E/E275K heterodimer (Homo sapiens, UniProt O43704, E275K/K266E)
Chain of SULT1B1-K266E/E275K heterodimer (O43704 whole entry K266E): as the sequence (O43704 whole entry) above, with K266E counted along it
Chain of SULT1B1-K266E/E275K heterodimer (O43704 whole entry E275K): as the sequence (O43704 whole entry) above, with E275K counted along it
Summary of the method: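 His-tagged K266E and E275K SULT1B1 subunits were purified separately from E. coli, then co-incubated at normalized concentrations for 1 h on ice to form the heterodimer. 0.20 µM enzyme in 10 mM sodium phosphate pH 7.8, 10% glycerol, 150 mM NaCl. PAP added stepwise; intrinsic fluorescence (ex 282/em 338) averaged over 15 s after 15 s mixing. Kd from one-site hyperbolic fit; triplicate.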

Chain of SULT1B1 (hSULT1B1, wildtype) (Homo sapiens, UniProt O43704, E275K/H109Y) (O43704 whole entry H109Y/E275K): as the sequence (O43704 whole entry) above, with H109Y, E275K counted along it

Nc1ncnc2c1ncn2[C@@H]1O[C@H](COP(=O)(O)O)[C@@H](OP(=O)(O)O)[C@H]1O [PAP, 3′,5′-diphosphoadenosine]
Kd [1]: 668 ± 31 nM | Kd [2]: 106 ± 9 nM | Kd [3]: 1470 nM | Kd [4]: 80 ± 9 nM | Kd [5]: 180 ± 6 nM
